According to ChEMBL document CHEMBL4330086, “Synthesis, in silico experiments and biological evaluation of 1,3,4-trisubstituted pyrazole derivatives as antimalarial agents” (Eur J Med Chem, 2019):
The source made the active and inactive calls. The rule behind the calls is not given here.

Key:
Plasmodium berghei [1] = test: Anti-plasmodial activity against Plasmodium berghei ANKA infected in mouse assessed as suppression in blood parasitemia level at 0.048 mmol/kg/day, po administered as single dose at 24 hrs time interval from day 1 to day 3 and measured 96 hrs post infection by Giemsa staining based microscopic method relative to control; format: functional
Summary of the method: (§1)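 Swiss albino mice, five per group, were infected i.v. on day 0 with 0.2 ml of 2 x 10^7 P. berghei ANKA parasitized erythrocytes. Oral dosing at 0.048 mmol/kg/day began 2 h later and repeated daily on days 1-3. The vehicle was 7% Tween and 3% ethanol in water. Giemsa smears were read on day 4 (5 fields of ~100 RBC). Suppression was taken against vehicle controls, and survival was tracked per mouse.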

Plasmodium berghei [2] = test: Anti-plasmodial activity against Plasmodium berghei ANKA infected in mouse assessed as mean survival time at 0.048 mmol/kg/day, po administered as single dose at 24 hrs time interval from day 1 to day 3 and measured 96 hrs post infection (reference value: 4.33 +/- 0.7 day); format: functional
Erythrocyte [3] = test: Antihemolytic activity in RBC (unknown origin) at 40 ug/ml relative to control
Erythrocyte [4] = test: Antihemolytic activity in RBC (unknown origin) relative to control
PBMC [5] = test: Cytotoxicity against human PBMC assessed as reduction in cell viability at 6.25 ug/ml after 30 mins by Neutral red dye-based phase-contrast inverted microscopic analysis relative to control; conditions: 0.5 h
Summary of the method: (§2)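 PBMC were isolated from a healthy donor by Ficoll-Hypaque density-gradient centrifugation and exposed to a range of test concentrations. Viability was scored by neutral red uptake, with retained dye taken as proportional to viable cells with intact membranes.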

Plasmodium falciparum [6] = test: Anti-plasmodial activity against chloroquine resistant Plasmodium falciparum RKL9 infected in human erythrocytes after 24 hrs by Giemsa staining-based method; format: functional, organism-based; conditions: RKL9, 24 h
Summary of the method: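 Chloroquine-resistant RKL9 kept in continuous culture (Trager-Jensen). Parasitaemia adjusted to 1-1.5% with fresh human B(+) RBC in RPMI 1640 with 10% AB(+) serum. Two-fold serial dilutions from ethanol stock, duplicate wells, 37°C for 24 h. Giemsa smears scored as schizonts per 100 asexual parasites. Schizont maturation inhibition = 1 − Nt/Nc x 100; IC50 derived.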

[7] = Selectivity ratio of IC50 for human PBMC to IC50 for chloroquine resistant Plasmodium falciparum RKL9; format: toxicity; conditions: read-out: Ratio IC50
PBMC [8] = test: Cytotoxicity against human PBMC assessed as reduction in cell viability after 30 mins by Neutral red dye-based phase-contrast inverted microscopic analysis; conditions: 0.5 h; summary of the method: as §2
Erythrocyte [9] = test: Antihemolytic activity in RBC (unknown origin); format: functional
[10] = Acute toxicity in mouse assessed as effect on body weight at 150 mg/kg, po after 3 days; format: organism-based; conditions: in vivo, 72 h
Summary of the method: (§3)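 Male mice, 25-30 g, six per group, fasted overnight and weighed before dosing. Compounds given as suspensions in aqueous 1% gum acacia. Five dose groups per compound. Toxicity signs, body-weight change and deaths recorded over 3 days after administration.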

[11] = Acute toxicity in mouse up to 150 mg/kg, po after 3 days; format: organism-based; conditions: in vivo, 72 h; summary of the method: as §3
Erythrocyte [12] = test: Antiinflammatory activity in RBC (unknown origin) at 40 ug/ml relative to control
[13] = Selectivity ratio of IC50 for antihemolytic activity in RBC (unknown origin) to IC50 for chloroquine resistant Plasmodium falciparum RKL9; format: functional
PBMC [14] = test: Cytotoxicity against human PBMC assessed as reduction in cell viability at 100 ug/ml after 30 mins by Neutral red dye-based phase-contrast inverted microscopic analysis relative to control; conditions: 0.5 h; summary of the method: as §2
[15] = Acute toxicity in mouse assessed as mouse death at 150 mg/kg, po after 3 days; format: organism-based; conditions: in vivo, 72 h; summary of the method: as §3
Erythrocyte [16] = test: Antiinflammatory activity in RBC (unknown origin) at 20 ug/ml relative to control
Erythrocyte [17] = test: Antiinflammatory activity in RBC (unknown origin); format: functional
Plasmodium berghei [18] = test: Anti-plasmodial activity against Plasmodium berghei ANKA infected in mouse assessed as increase in mean survival time at 0.048 mmol/kg/day, po administered as single dose at 24 hrs time interval from day 1 to day 3 and measured 96 hrs post infection; format: functional, organism-based; summary of the method: as §1
PBMC [19] = test: Cytotoxicity against human PBMC assessed as reduction in cell viability at 25 ug/ml after 30 mins by Neutral red dye-based phase-contrast inverted microscopic analysis relative to control; conditions: 0.5 h; summary of the method: as §2
Erythrocyte [20] = test: Antihemolytic activity in RBC (unknown origin) at 20 ug/ml relative to control
Erythrocyte [21] = test: Antiinflammatory activity in RBC (unknown origin) relative to control
[22] = Selectivity ratio of IC50 for antiinflammatory activity in RBC (unknown origin) to IC50 for chloroquine resistant Plasmodium falciparum RKL9; format: functional
Plasmodium falciparum [23] = test: Potency index, ratio of chloroquine phosphate IC50 to compound IC50 for anti-plasmodial activity against chloroquine resistant Plasmodium falciparum RKL9 infected in human erythrocytes; format: functional

Structure (SMILES)	Activity (Plasmodium berghei [1])	MST (Plasmodium berghei [2])	Activity (Erythrocyte [3])	IC50 (Erythrocyte [4])	Activity (PBMC [5])	IC50 (Plasmodium falciparum [6])	IC50 (PBMC [8])	Activity (Erythrocyte [9])	Activity [10]	Activity [11]	Activity (Erythrocyte [12])	Activity (PBMC [14])	Activity [15]	Activity (Erythrocyte [16])	Activity (Erythrocyte [17])	Activity (Plasmodium berghei [18])	Activity (PBMC [19])	Activity (Erythrocyte [20])	IC50 (Erythrocyte [21])	also measured
COc1ccc(-c2nn(-c3ccccc3)cc2C(=O)N/N=c2/scc(-c3ccc(Br)cc3)n2-c2ccccc2)cc1	81.6%	11.66 days	–	–	–	–	–	–	–	–	–	–	–	–	–	–	–	–	–	–
COc1ccc(-c2nn(-c3ccccc3)cc2C(=O)N/N=C/c2cc(OC)c(OC)c(OC)c2)cc1	93.1%	–	97.8%	121 µM	43%	0.0398 µM	31.2 µM	41%	Non-Toxic	Non-Toxic	5.34%	77.93%	Non-Toxic	17.52%	29.69%	Active	60%	85%	52.5 µM	selectivity ratio [7]: 783; Ratio IC50 [13]: 1700
COc1ccc(-c2nn(-c3ccccc3)cc2C(=O)N/N=c2/scc(-c3ccccc3)n2-c2ccccc2)cc1	97.7%	–	99.8%	138 µM	-6.2%	0.0492 µM	190 µM	41%	Non-Toxic	Non-Toxic	106.28%	48.27%	Non-Toxic	81.19%	56.11%	Active	-1.63%	79%	3.49 µM	Ratio IC50 [22]: 71
COc1ccc(-c2nn(-c3ccccc3)cc2C(=O)N/N=C/c2ccc(F)cc2)cc1	67.81%	10.5 days	–	–	–	–	–	–	–	–	–	–	–	–	–	–	–	–	–	–
CCc1nc(N)nc(N)c1-c1ccc(Cl)cc1 [PYRIMETHAMINE]	100%	–	–	–	–	0.0125 µM	–	–	–	–	–	–	–	–	–	Active	–	–	–	–
C=CCn1c(-c2ccc(Br)cc2)cs/c1=N/NC(=O)c1cn(-c2ccccc2)nc1-c1ccc(OC)cc1	90.8%	–	68%	79.5 µM	8.46%	0.0319 µM	222 µM	16%	Non-Toxic	Non-Toxic	80.34%	39.93%	Non-Toxic	57.79%	35.23%	Active	16.05%	59%	13.7 µM	–
CCN(CC)CCCC(C)Nc1ccnc2cc(Cl)ccc12.O=P(O)(O)O.O=P(O)(O)O (stereo not given) [CHLOROQUINE PHOSPHATE]	100%	12.22 days	–	–	–	–	–	–	–	–	–	–	–	–	–	–	–	–	–	–
COc1ccc(-c2nn(-c3ccccc3)cc2C(=O)N/N=C/c2cccc(O)c2)cc1	97.7%	–	44%	133 µM	-19.18%	0.0142 µM	1000 µM	32%	Non-Toxic	Non-Toxic	59.58%	12.78%	Non-Toxic	54.31%	49.03%	Active	54.42%	40%	16 µM	selectivity ratio [7]: 70000; Ratio IC50 (Plasmodium falciparum [23]): 13
COc1ccc(-c2nn(-c3ccccc3)cc2C(=O)N/N=C/c2ccncc2)cc1	79.31%	8.83 days	–	–	–	–	–	–	–	–	–	–	–	–	–	–	–	–	–	–
COc1ccc(-c2nn(-c3ccccc3)cc2C(=O)N/N=C/c2ccccc2)cc1	85.05%	9.33 days	–	–	–	–	–	–	–	–	–	–	–	–	–	–	–	–	–	–
